Test results: ChEMBL document CHEMBL1152523, “3-Substituted phenylalanines as selective AMPA- and kainate receptor ligands” (Bioorg Med Chem, 2009)
The source made the active and inactive calls. The calls are words filed in the database; no cut-off is given here.

Key:
[1] = target: Glutamate receptor ionotropic, kainate 2 (Rattus norvegicus) (UniProt P42260); experiment: Displacement of [3H]SYM2081 from rat recombinant iGluR6 expressed in baculovirus-infected insect Sf9 cells
How it was run: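 Recombinant rat iGluR6(V,C,R) expressed in baculovirus-infected Sf9 insect cells. Competition binding against [3H]-SYM 2081 radioligand. Three independent experiments, mean ± SEM.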

[2] = target: Glutamate receptor 2 (Rattus norvegicus, UniProt P19491); experiment: Displacement of [3H]AMPA from wild type rat GluR2 S1S2 ligand binding core
Chain of Glutamate receptor 2 (P19491 whole entry): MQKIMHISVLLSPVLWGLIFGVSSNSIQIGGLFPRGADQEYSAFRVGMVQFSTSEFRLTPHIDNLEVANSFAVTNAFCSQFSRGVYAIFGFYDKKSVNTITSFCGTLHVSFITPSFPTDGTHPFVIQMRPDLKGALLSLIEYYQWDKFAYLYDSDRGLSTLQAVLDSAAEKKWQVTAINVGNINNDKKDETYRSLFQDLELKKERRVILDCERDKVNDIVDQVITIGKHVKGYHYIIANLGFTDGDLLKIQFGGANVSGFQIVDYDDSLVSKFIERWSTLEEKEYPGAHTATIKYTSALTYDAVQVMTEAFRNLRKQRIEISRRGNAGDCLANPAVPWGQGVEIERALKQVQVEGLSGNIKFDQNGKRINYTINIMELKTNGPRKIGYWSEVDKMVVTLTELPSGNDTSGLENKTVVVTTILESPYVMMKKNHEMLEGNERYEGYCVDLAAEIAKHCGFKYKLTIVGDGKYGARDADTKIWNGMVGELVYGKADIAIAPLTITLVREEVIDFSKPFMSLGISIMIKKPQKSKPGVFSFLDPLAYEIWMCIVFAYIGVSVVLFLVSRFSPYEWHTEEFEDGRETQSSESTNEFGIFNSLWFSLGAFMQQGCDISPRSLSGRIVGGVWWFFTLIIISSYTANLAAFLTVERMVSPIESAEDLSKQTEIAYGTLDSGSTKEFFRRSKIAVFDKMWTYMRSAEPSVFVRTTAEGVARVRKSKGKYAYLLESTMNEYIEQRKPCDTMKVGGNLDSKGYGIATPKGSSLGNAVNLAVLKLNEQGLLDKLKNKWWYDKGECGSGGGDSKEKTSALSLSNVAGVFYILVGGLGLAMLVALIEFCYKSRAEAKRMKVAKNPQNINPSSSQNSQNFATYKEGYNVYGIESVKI

[3] = target: T1, Glutamate receptor ionotropic, kainate 1 (Rattus norvegicus, UniProt P22756); experiment: Displacement of [3H]S-glutamate from rat GluR5 S1S2 ligand binding core expressed in Escherichia coli (DE3)
T1 sequence (P22756 whole entry): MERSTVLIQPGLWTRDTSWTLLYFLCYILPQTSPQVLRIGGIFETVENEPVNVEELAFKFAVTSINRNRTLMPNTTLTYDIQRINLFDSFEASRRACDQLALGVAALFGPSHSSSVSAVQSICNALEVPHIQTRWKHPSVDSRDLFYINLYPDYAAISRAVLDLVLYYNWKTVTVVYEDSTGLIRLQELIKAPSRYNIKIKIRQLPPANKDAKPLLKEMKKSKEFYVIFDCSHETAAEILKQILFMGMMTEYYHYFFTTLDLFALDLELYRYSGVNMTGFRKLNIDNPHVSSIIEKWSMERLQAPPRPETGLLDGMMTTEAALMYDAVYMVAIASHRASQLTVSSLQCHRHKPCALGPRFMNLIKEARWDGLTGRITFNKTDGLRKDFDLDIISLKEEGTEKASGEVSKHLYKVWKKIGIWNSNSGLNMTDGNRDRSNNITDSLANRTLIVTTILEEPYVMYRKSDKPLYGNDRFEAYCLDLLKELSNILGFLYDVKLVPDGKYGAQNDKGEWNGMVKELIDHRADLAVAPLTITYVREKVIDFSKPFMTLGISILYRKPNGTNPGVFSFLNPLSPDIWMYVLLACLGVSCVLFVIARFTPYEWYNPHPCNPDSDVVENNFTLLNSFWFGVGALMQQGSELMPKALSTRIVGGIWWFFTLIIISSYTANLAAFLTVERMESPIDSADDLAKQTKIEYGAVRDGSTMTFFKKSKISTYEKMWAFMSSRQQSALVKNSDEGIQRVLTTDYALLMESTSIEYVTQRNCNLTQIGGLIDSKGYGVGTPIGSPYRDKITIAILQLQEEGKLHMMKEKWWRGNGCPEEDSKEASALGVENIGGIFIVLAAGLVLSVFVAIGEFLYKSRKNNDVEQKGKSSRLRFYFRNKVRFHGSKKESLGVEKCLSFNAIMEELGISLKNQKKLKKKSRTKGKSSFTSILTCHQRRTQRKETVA

[4] = species on record: Rattus norvegicus; experiment: Displacement of [3H]kainic acid from kainate receptor in rat cortical membrane; type: cell membranes
How it was run: (§1)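 Native rat brain membranes prepared per Ransom and Stec. Competition binding with 5 nM [3H]AMPA or 5 nM [3H]KA. Three independent experiments, mean ± SEM.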

[5] = target: Glutamate NMDA receptor (Rattus norvegicus) (UniProt P35439+Q00959+Q00960+Q00961+Q62645+Q8VHN2+Q9R1M7); experiment: Displacement of [3H]CGP39653 from NMDA receptor in rat cortical membrane; type: cell membranes
How it was run: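 Rat brain membranes prepared per Ransom and Stec. Binding at the NMDA site measured with 2 nM [3H]CGP 39653. Three independent experiments, mean ± SEM.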

[6] = Displacement of [3H]AMPA from AMPA receptor in rat cortical membrane; type: cell membranes; how it was run: as §1
[7] = target: T1, Glutamate receptor ionotropic, kainate 1; experiment: Displacement of [3H]SYM2081 from rat recombinant iGluR5-1b expressed in baculovirus-infected insect Sf9 cells
How it was run: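 Recombinant rat iGluR5(Q)1b expressed in Sf9 insect cells via baculoviral infection; competition binding against [3H]-SYM 2081 radioligand. Values from three independent experiments, expressed as mean ± SEM.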

Chain of Glutamate receptor ionotropic, kainate 2 (Rattus norvegicus) (P42260 whole entry): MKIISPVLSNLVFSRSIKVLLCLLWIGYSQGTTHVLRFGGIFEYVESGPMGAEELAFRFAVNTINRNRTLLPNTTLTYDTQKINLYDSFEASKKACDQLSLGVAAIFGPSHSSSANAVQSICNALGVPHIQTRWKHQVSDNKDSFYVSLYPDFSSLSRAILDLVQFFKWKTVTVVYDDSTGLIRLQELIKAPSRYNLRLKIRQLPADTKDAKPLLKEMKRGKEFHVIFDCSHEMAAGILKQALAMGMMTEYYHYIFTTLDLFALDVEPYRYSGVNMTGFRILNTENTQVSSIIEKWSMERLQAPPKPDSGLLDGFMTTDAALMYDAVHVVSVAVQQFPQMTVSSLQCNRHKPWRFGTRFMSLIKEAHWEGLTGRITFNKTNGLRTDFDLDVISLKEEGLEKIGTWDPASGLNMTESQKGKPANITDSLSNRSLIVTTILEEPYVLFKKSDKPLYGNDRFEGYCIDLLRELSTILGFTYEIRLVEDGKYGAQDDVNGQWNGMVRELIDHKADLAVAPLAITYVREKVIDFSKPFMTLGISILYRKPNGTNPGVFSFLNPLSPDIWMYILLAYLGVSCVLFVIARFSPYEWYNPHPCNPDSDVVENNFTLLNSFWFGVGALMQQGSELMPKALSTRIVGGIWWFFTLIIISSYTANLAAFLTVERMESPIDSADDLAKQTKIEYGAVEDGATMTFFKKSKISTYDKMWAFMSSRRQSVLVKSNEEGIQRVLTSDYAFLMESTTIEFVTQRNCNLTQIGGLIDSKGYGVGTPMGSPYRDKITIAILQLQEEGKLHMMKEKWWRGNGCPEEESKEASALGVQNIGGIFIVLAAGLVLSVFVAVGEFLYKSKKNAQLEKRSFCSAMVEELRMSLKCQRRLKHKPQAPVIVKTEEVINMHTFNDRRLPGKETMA

| Structure (SMILES) | Activity [1] | Kd [2] | Kd [3] | Activity [4] | Activity [5] | IC50 [6] | Ki [7] |
| --- | --- | --- | --- | --- | --- | --- | --- |
| N[C@@H](Cn1ccc(=O)n(Cc2ccccc2C(=O)O)c1=O)C(=O)O | inactive | 146 µM | 3.94 µM | inactive | inactive |  |  |
| NC(Cc1cccc(-c2ccc(CC(=O)O)cc2)c1)C(=O)O (stereo not drawn) | inactive |  |  | inactive | inactive | > 100 µM | > 100 µM |
| N[C@@H](Cc1cccc(-c2cccc(C(=O)O)c2)c1)C(=O)O | inactive |  |  | inactive | inactive |  | 4.08 µM |
| N[C@H](Cc1cccc(-c2cccc(C(=O)O)c2)c1)C(=O)O | inactive |  |  | inactive | inactive |  | > 1000 µM |
| CC(C)(C)c1onc(OCP(=O)(O)O)c1C[C@H](N)C(=O)O | inactive |  |  | inactive | inactive | 16 µM | 2.9 µM |
| NC(Cc1cccc(-c2ccccc2C(=O)O)c1)C(=O)O (racemic) | inactive |  |  | inactive | inactive | > 100 µM | > 100 µM |
| NC(Cc1cc(Cl)c(Cl)c(-c2ccc(-c3nnn[nH]3)cc2)c1)C(=O)O (racemic) | inactive |  |  | inactive | inactive | > 100 µM | > 100 µM |
| NC(Cc1cc(Cl)c(Cl)c(-c2ccc(C(=O)O)s2)c1)C(=O)O (racemic) | inactive |  |  | inactive | inactive | 61 µM | ≥ 100 µM |
| NC(Cc1cc(Cl)c(Cl)c(-c2ccccc2-c2nnn[nH]2)c1)C(=O)O (racemic) | inactive |  |  | inactive | inactive | > 100 µM | > 100 µM |
| NC(Cc1cc(Cl)c(Cl)c(-c2cccc(-c3nnn[nH]3)c2)c1)C(=O)O (racemic) | inactive |  |  | inactive | inactive | > 100 µM | ≥ 100 µM |
| NC(Cc1cc(Cl)c(Cl)c(-c2ccccc2O)c1)C(=O)O (racemic) | inactive |  |  | inactive | inactive | 85 µM | > 100 µM |
| NC(Cc1cccc(Cc2ccccc2C(=O)O)c1)C(=O)O (racemic) | inactive |  |  | inactive | inactive | > 100 µM | ≥ 100 µM |
| NC(Cc1cc(Cl)c(Cl)c(-c2ccc(C(=O)O)cc2)c1)C(=O)O (racemic) | inactive |  |  | inactive | inactive | 42 µM | > 100 µM |
| NC(Cc1cc(Cl)c(Cl)c(-c2ccc([N+](=O)[O-])cc2)c1)C(=O)O (racemic) | inactive |  |  | inactive | inactive | > 100 µM | > 100 µM |
| NC(Cc1cc(Cl)c(Cl)c(-c2ccc(O)cc2)c1)C(=O)O (racemic) | inactive |  |  | inactive | inactive | 33 µM | > 100 µM |
| NC(Cc1cc(Cl)c(Cl)c(-c2cccc(C(=O)O)c2)c1)C(=O)O (racemic) | inactive |  |  | inactive | inactive | > 100 µM | 2.8 µM |
| NC(Cc1cccc(-c2ccc(C(=O)O)cc2)c1)C(=O)O (racemic) | inactive |  |  | inactive | inactive | 41 µM | > 100 µM |
| NC(Cc1cccc(-c2cccc(CC(=O)O)c2)c1)C(=O)O (racemic) | inactive |  |  | inactive | inactive | > 100 µM | ≥ 100 µM |
| NC(Cc1cccc(Cc2ccc(C(=O)O)cc2)c1)C(=O)O (racemic) | inactive |  |  | inactive | inactive | > 100 µM | ≥ 100 µM |
| NC(Cc1cc(Cl)c(Cl)c(-c2cccc([N+](=O)[O-])c2)c1)C(=O)O (racemic) | inactive |  |  | inactive | inactive | > 100 µM | > 100 µM |
| NC(Cc1cccc(-c2cccc(C(=O)O)c2)c1)C(=O)O (racemic) | inactive |  |  | inactive | inactive | > 100 µM | 7.9 µM |
| NC(Cc1cccc(Cc2cccc(C(=O)O)c2)c1)C(=O)O (racemic) | inactive |  |  | inactive | inactive | > 100 µM | 50 µM |
| NC(Cc1cc(Cl)c(Cl)c(-c2cccc(O)c2)c1)C(=O)O (racemic) | inactive |  |  | inactive | inactive | 4.6 µM | > 100 µM |
| NC(Cc1cc(Cl)c(Cl)c(-c2ccccc2C(=O)O)c1)C(=O)O (racemic) | inactive |  |  | inactive | inactive | > 100 µM | > 100 µM |
